# Reference: ChEMBL document CHEMBL5233208, “Optimization of P2Y12 Antagonist Ethyl 6-(4-((Benzylsulfonyl)carbamoyl)piperidin-1-yl)-5-cyano-2-methylnicotinate (AZD1283) Led to the Discovery of an Oral Antiplatelet Agent with Improved Druglike Properties” (J Med Chem, 2019)
# Calls of active or inactive are those of the source. The rule behind the calls is not given here.
# What was measured:
# [1] = species on record: Homo sapiens; assay: Antiplatelet activity in human platelet-rich plasma assessed as inhibition of ADP-induced platelet aggregation by aggregometry; format: functional
# Summary of the method: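 Human PRP from healthy donors free of aspirin/NSAIDs for at least two weeks, drawn into ACD; PRP spun at 300 g for 10 min, PPP at 2000 g. Compound in 0.5% DMSO preincubated 2 min at 37 °C with stirring (900 rpm). Aggregation induced by 10 μM ADP (final) and followed optically for 5 min.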
# [2] = test system: Rattus norvegicus; assay: Antithrombotic activity in anesthetized Wistar rat model of FeCL3-induced carotid artery thrombosis assessed as reduction in thrombus weight at 10 mg/kg, po administered as single dose measured at 1.5 hrs post dose; format: functional, organism-based
# Summary of the method: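 Compounds in 0.5% CMC-Na given to Wistar rats as a single oral gavage dose (10 mL/kg). Rats anesthetized with 2% pentobarbital i.p. at 50 mg/kg and kept on a heating pad. At 1.5 h post-dose, filter paper soaked in 20% FeCl3 applied to the isolated left carotid artery for 10 min; thrombus weight recorded. Mean ± SEM, n = 10.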
# [3] = Metabolic stability in rat liver microsomes assessed as half life at […] measured up to 60 mins in presence of NADPH regeneration system by LC-MS/MS analysis; format: ADME, Microsome
# [4] = Metabolic stability in dog liver microsomes assessed as half life at […] measured up to 60 mins in presence of NADPH regeneration system by LC-MS/MS analysis; format: ADME, Canis lupus familiaris, Microsome
# [5] = Metabolic stability in human liver microsomes assessed as half life at […] measured up to 60 mins in presence of NADPH regeneration system by LC-MS/MS analysis; format: ADME, Microsome
# [6] = Cmax in Sprague-Dawley rat at 5 mg/kg,po measured up to 24 hrs by LC-MS/MS analysis; format: ADME, organism-based; design: time < 24 hrs, dose 5 mg/kg, route po; conditions: in vivo
# [7] = Half life in Sprague-Dawley rat at 5 mg/kg,po measured up to 24 hrs by LC-MS/MS analysis; format: ADME, organism-based; conditions: in vivo
# [8] = Tmax in Sprague-Dawley rat at 5 mg/kg,po measured up to 24 hrs by LC-MS/MS analysis; format: ADME, organism-based; conditions: in vivo
# [9] = AUC (0 to infinity) in Sprague-Dawley rat at 5 mg/kg,po measured up to 24 hrs by LC-MS/MS analysis; format: ADME, organism-based; design: time < 24 hrs, dose 5 mg/kg, route po; conditions: in vivo
# [10] = MRT in Sprague-Dawley rat at 5 mg/kg,po measured up to 24 hrs by LC-MS/MS analysis; format: ADME, organism-based; conditions: in vivo
# [11] = Metabolic stability in rat liver microsomes assessed as intrinsic clearance at 0.1 µM measured up to 60 mins in presence of NADPH regeneration system by LC-MS/MS analysis; conditions: 1 h
# [12] = Metabolic stability in dog liver microsomes assessed as intrinsic clearance at 0.1 µM measured up to 60 mins in presence of NADPH regeneration system by LC-MS/MS analysis; conditions: 1 h
# [13] = Metabolic stability in human liver microsomes assessed as intrinsic clearance at 0.1 µM measured up to 60 mins in presence of NADPH regeneration system by LC-MS/MS analysis; conditions: 1 h
# [14] = target: T1, Cytochrome P450 1A2 (Homo sapiens, UniProt P05177); assay: Inhibition of CYP1A2 in human liver microsomes using phenacetin as substrate preincubated for 10 mins followed by NADPH addition and measured after 15 mins by LC-MS/MS analysis
# T1 sequence (P05177 whole entry): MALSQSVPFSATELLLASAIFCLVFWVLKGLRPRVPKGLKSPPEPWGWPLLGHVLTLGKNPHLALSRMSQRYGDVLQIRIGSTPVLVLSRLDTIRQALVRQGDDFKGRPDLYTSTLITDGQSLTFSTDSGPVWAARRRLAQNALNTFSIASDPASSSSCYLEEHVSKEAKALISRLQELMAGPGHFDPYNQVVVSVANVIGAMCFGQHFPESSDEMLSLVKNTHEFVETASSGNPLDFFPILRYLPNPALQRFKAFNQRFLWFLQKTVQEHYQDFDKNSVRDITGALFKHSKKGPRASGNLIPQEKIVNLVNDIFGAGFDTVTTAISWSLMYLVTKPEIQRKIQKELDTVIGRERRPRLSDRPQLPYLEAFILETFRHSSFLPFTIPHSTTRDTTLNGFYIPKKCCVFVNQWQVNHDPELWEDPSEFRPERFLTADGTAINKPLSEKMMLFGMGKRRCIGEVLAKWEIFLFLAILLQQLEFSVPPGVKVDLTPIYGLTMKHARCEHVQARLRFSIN
# [15] = target: Cytochrome P450 2C9 (Homo sapiens, UniProt P11712); assay: Inhibition of CYP2C9 in human liver microsomes using tolbutamide as substrate preincubated for 10 mins followed by NADPH addition and measured after 15 mins by LC-MS/MS analysis
# Sequence of Cytochrome P450 2C9 (P11712 whole entry): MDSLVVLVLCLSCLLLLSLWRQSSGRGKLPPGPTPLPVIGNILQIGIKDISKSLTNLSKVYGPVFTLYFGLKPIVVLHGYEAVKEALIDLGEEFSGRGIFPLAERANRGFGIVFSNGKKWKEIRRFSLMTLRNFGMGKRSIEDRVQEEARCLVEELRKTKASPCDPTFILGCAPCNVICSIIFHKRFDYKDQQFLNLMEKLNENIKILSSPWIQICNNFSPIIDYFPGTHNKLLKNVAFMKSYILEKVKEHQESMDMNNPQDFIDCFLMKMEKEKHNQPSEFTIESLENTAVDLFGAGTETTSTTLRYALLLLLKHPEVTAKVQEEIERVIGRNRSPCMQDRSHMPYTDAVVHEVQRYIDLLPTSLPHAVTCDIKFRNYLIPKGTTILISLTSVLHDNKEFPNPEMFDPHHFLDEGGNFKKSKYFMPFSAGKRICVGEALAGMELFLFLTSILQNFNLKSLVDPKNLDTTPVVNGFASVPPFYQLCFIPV
# [16] = target: Cytochrome P450 2C19 (Homo sapiens, UniProt P33261); assay: Inhibition of CYP2C19 in human liver microsomes using S-mephenytoin as substrate preincubated for 10 mins followed by NADPH addition and measured after 15 mins by LC-MS/MS analysis
# Sequence of Cytochrome P450 2C19 (P33261 whole entry): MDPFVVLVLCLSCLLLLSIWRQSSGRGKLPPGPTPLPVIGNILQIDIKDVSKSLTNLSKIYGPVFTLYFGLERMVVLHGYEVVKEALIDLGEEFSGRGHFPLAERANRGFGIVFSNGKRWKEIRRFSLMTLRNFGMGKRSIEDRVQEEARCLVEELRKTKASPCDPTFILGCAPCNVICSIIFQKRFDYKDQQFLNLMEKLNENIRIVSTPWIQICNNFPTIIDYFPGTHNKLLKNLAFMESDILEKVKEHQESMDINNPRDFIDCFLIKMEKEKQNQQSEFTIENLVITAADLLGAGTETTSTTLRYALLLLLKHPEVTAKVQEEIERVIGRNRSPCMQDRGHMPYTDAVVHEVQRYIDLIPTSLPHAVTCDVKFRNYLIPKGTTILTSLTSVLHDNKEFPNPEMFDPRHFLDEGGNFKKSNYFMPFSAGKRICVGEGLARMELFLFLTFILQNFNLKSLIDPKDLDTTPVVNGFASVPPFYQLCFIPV
# [17] = target: Cytochrome P450 2D6 (Homo sapiens, UniProt P10635); assay: Inhibition of CYP2D6 in human liver microsomes using dextromethorphan as substrate preincubated for 10 mins followed by NADPH addition and measured after 15 mins by LC-MS/MS analysis
# Sequence of Cytochrome P450 2D6 (P10635 whole entry): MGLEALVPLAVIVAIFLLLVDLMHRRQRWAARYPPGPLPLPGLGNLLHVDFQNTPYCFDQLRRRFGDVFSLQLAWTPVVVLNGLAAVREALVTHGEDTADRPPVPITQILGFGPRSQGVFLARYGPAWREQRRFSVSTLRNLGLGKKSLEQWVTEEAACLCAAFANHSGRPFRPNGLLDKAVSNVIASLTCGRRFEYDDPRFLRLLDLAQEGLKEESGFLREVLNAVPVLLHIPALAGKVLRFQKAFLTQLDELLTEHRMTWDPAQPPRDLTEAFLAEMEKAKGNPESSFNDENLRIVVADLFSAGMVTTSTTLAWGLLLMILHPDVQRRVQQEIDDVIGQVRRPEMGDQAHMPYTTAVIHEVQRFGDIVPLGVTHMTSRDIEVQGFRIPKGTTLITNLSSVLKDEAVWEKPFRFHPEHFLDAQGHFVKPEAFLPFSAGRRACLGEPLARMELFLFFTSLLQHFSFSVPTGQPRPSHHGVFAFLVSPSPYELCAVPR
# [18] = target: T2, Cytochrome P450 3A4 (Homo sapiens, UniProt P08684); assay: Inhibition of CYP3A4 in human liver microsomes using Midazolam as substrate preincubated for 10 mins followed by NADPH addition and measured after 15 mins by LC-MS/MS analysis
# T2 sequence (P08684 whole entry): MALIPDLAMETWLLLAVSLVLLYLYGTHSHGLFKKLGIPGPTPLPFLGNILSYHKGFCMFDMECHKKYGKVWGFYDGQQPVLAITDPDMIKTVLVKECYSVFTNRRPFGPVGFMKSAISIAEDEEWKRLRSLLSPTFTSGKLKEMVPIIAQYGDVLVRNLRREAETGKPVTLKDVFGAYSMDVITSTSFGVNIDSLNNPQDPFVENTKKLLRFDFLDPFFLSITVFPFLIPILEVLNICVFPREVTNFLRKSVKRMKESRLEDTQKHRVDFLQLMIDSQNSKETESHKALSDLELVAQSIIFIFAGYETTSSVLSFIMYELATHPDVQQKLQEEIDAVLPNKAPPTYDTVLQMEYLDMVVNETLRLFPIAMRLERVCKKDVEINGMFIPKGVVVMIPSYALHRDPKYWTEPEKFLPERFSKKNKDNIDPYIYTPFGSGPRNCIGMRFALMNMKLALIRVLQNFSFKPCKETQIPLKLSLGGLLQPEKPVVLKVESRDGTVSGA
# [19] = target: T2, Cytochrome P450 3A4; assay: Inhibition of CYP3A4 in human liver microsomes using testosterone as substrate preincubated for 10 mins followed by NADPH addition and measured after 15 mins by LC-MS/MS analysis
compound,measurement,setting,value
N#Cc1cc2c(nc1N1CCC(C(=O)NS(=O)(=O)Cc3cccc(F)c3)CC1)COC2=O,IC50,[1],70.5 µM
N#Cc1cc2c(nc1N1CCC(C(=O)NS(=O)(=O)Cc3cc(Cl)cc(Cl)c3)CC1)COC2=O,IC50,[1],30.5 µM
N#Cc1cc2c(nc1N1CCC(C(=O)NS(=O)(=O)Cc3ccccc3)C1)COC2=O (centres undefined),IC50,[1],> 300 µM
CC(c1ccccc1)S(=O)(=O)NC(=O)C1(F)CCN(c2nc3c(cc2C#N)C(=O)OC3)CC1 (centres undefined),IC50,[1],9.95 µM
CN1Cc2nc(N3CCC(C(=O)NS(=O)(=O)Cc4ccccc4)CC3)c(C#N)cc2C1=O,IC50,[1],> 300 µM
N#Cc1cc2c(nc1N1CCC(C(=O)NS(=O)(=O)Cc3ccccc3)CC1)COC2=O,Activity,[2],Active
same,IC50,[1],2.35 µM
same,half-life,[3],2.42 h
same,half-life,[4],1.93 h
same,half-life,[5],1.35 h
same,Cmax,[6],271 ng/mL
same,half-life,[7],1.7 h
same,Tmax,[8],0.25 h
same,AUC(0-inf),[9],384 ng·h/mL
same,MRT,[10],1.91 h
same,intrinsic clearance,[11],14.5 mL/min/g
same,intrinsic clearance,[12],18.2 mL/min/g
same,intrinsic clearance,[13],25.8 mL/min/g
CC1OC(=O)c2cc(C#N)c(N3CCC(C(=O)NS(=O)(=O)Cc4ccccc4)C3)nc21 (centres undefined),IC50,[1],> 300 µM
N#Cc1cc2c(nc1N1CCC(C(=O)NS(=O)(=O)Cc3ccc(Cl)cc3)CC1)COC2=O,IC50,[1],4.42 µM
N#Cc1cc2c(nc1N1CCC(C(=O)NS(=O)(=O)Cc3ccccc3)CC1)CNC2=O,IC50,[1],> 300 µM
CC1(C(=O)NS(=O)(=O)Cc2ccc(F)cc2F)CCN(c2nc3c(cc2C#N)C(=O)OC3)CC1,IC50,[1],8.76 µM
CC1OC(=O)c2cc(C#N)c(N3CCC(C(=O)NS(=O)(=O)c4ccc(Cl)s4)CC3)nc21 (centres undefined),IC50,[1],> 300 µM
N#Cc1cc2c(nc1N1CCC(C(=O)NS(=O)(=O)Cc3ccccc3)CC1)CCCC2=O,IC50,[1],117 µM
N#Cc1cc2c(nc1N1CCC(C(=O)NS(=O)(=O)C3(c4ccccc4)CC3)CC1)COC2=O,IC50,[1],4.1 µM
CC(c1ccccc1)S(=O)(=O)NC(=O)C1CCN(c2nc3c(cc2C#N)C(=O)OC3)CC1 (centres undefined),IC50,[1],4.16 µM
N#Cc1cc2c(nc1N1CCC(C(=O)NS(=O)(=O)c3ccc(Cl)s3)CC1)COC2=O,IC50,[1],4.47 µM
same,half-life,[3],2.53 h
same,half-life,[4],2.85 h
same,half-life,[5],1.32 h
same,Cmax,[6],225 ng/mL
same,half-life,[7],2.4 h
same,Tmax,[8],0.25 h
same,AUC(0-inf),[9],417 ng·h/mL
same,MRT,[10],2.31 h
same,IC50,[14],> 50 µM
same,IC50,[15],> 50 µM
same,IC50,[16],28.5 µM
same,IC50,[17],> 50 µM
same,IC50,[18],> 50 µM
same,IC50,[19],> 50 µM
same,intrinsic clearance,[11],13.8 mL/min/g
same,intrinsic clearance,[12],12.3 mL/min/g
same,intrinsic clearance,[13],26.6 mL/min/g
N#Cc1cc2c(nc1N1CCC(C(=O)NS(=O)(=O)Cc3ccccc3)CC1)CCC(Cl)C2=O (centres undefined),IC50,[1],> 300 µM
N#Cc1cc2c(nc1N1CCC(C(=O)NS(=O)(=O)Cc3ccc(C(F)(F)F)cc3)CC1)COC2=O,IC50,[1],15.9 µM
N#Cc1cc2c(nc1N1CCC(F)(C(=O)NS(=O)(=O)Cc3ccc(Cl)cc3)CC1)COC2=O,IC50,[1],37.2 µM
CC1(C(=O)NS(=O)(=O)Cc2ccccc2)CCN(c2nc3c(cc2C#N)C(=O)OC3)CC1,IC50,[1],6.68 µM
Cc1ccc(CS(=O)(=O)NC(=O)C2(F)CCN(c3nc4c(cc3C#N)C(=O)OC4)CC2)cc1,IC50,[1],32.8 µM
N#Cc1cc2c(nc1N1CCC(C(=O)NS(=O)(=O)Cc3ccccc3)CC1)CCOC2=O,IC50,[1],> 300 µM
N#Cc1cc2c(nc1N1CC(C(=O)NS(=O)(=O)Cc3ccccc3)C1)COC2=O,IC50,[1],> 300 µM
N#Cc1cc2c(nc1N1CCC(C(=O)NS(=O)(=O)Cc3ccc(F)cc3)CC1)COC2=O,IC50,[1],3.5 µM
N#Cc1cc2c(nc1N1CCC(C(=O)NS(=O)(=O)Cc3ccccc3F)CC1)COC2=O,IC50,[1],23.7 µM
CC1(C(=O)NS(=O)(=O)Cc2ccc(Cl)cc2)CCN(c2nc3c(cc2C#N)C(=O)OC3)CC1,IC50,[1],3.01 µM
same,Cmax,[6],877 ng/mL
same,half-life,[7],1.9 h
same,Tmax,[8],0.25 h
same,AUC(0-inf),[9],1350 ng·h/mL
same,MRT,[10],2.58 h
N#Cc1cc2c(nc1N1CCC(C(=O)NS(=O)(=O)Cc3ccccc3)CC1)CCC(F)C2=O (centres undefined),IC50,[1],255 µM
Cc1ccc(CS(=O)(=O)NC(=O)C2CCN(c3nc4c(cc3C#N)C(=O)OC4)CC2)cc1,IC50,[1],4.28 µM
N#Cc1ccc(CS(=O)(=O)NC(=O)C2CCN(c3nc4c(cc3C#N)C(=O)OC4)CC2)cc1,IC50,[1],8.9 µM
CC1OC(=O)c2cc(C#N)c(N3CC(C(=O)NS(=O)(=O)Cc4ccccc4)C3)nc21 (centres undefined),IC50,[1],> 300 µM
CC1(C(=O)NS(=O)(=O)Cc2ccc(F)cc2)CCN(c2nc3c(cc2C#N)C(=O)OC3)CC1,IC50,[1],35.4 µM
N#Cc1cc2c(nc1N1CCC(F)(C(=O)NS(=O)(=O)Cc3ccccc3)CC1)COC2=O,IC50,[1],1.21 µM
same,Cmax,[6],149 ng/mL
same,half-life,[7],2.52 h
same,Tmax,[8],0.25 h
same,AUC(0-inf),[9],291 ng·h/mL
same,MRT,[10],3.83 h
CC1OC(=O)c2cc(C#N)c(N3CCC(C(=O)NS(=O)(=O)Cc4ccccc4)CC3)nc21 (centres undefined),IC50,[1],> 300 µM
N#Cc1cc2c(nc1N1CCC(F)(C(=O)NS(=O)(=O)c3ccc(Cl)s3)CC1)COC2=O,IC50,[1],37.1 µM
N#Cc1cc2c(nc1N1CC(C(=O)NS(=O)(=O)c3ccc(Cl)s3)C1)COC2=O,IC50,[1],193 µM
N#Cc1cc2c(nc1N1CCC(C(=O)NS(=O)(=O)Cc3ccc(F)cc3F)CC1)COC2=O,IC50,[1],5.2 µM
